# The list is not random: actives were taken first. Their share in the collection is about 2%.
# DNMT1 inh: blocks human DNA methyltransferase DNMT1. P26358. DNMT1 molecular beacon, Hinp1I cleavage, fluorescence. inhibition (reported as % activation of signal), % at 10 µM. hit rate 0.83% among 360,000; in the data active = inhibition above about 50%
# Scp-1 inhibitor: inhibitors of human Scp-1 phosphatase; Q9GZU7; hit rate 0.88% among 340,000; Recombinant Scp1, phosphopeptide, malachite green phosphate absorbance; AID 493091; inhibition, % at 20 µM;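 active = inhibition above about 50% at 20 µM, limit read from the data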;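 note: plate controls were DMSO wells with enzyme for no effect and wells lacking enzyme for full effect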
# Target sequence (Q9GZU7 76-261 limits assumed): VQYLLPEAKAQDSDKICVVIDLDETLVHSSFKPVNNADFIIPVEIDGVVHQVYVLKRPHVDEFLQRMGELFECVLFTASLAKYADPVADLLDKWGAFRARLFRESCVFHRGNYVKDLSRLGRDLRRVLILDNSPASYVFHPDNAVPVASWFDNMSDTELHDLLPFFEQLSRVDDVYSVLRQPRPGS
#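 Times: enzyme reaction 45 min at room temperature, colour 5 min, stabilisation 30 min. Material: SCP-1 catalytic fragment, aa 76-261. Medium: Acidic Tris acetate buffer with magnesium and detergent. Signal: colorimetric free-phosphate detection, absorbance 630 nm. Read-out basis: % inhibition of SCP-1 phosphate liberation. Reagent: Phosphorylated 17-residue peptide substrate.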
# Rpn11 inh: inhibitors of human proteasome Rpn11. O00487. human 26S proteasome, Ub4-pepOG fluorescence polarization; 20S core pre-blocked with epoxomicin. inhibition, % at 20 µM. hit rate 0.59% among 360,000. AID 588493;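 active = inhibition at 20 µM, scaled to each plate's controls, above about 33%, limit read from the data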
# Target sequence (O00487 whole entry, looked up): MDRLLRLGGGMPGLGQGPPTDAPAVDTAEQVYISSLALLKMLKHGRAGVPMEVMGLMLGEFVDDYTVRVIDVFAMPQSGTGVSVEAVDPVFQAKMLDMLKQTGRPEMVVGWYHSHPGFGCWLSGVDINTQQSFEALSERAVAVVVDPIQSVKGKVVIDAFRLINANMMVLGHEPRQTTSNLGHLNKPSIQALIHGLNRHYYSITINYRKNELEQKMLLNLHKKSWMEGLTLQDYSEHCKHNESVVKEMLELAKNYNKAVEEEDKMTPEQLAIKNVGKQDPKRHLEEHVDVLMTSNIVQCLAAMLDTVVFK
# STEP block: inhibitors of human striatal-enriched phosphatase STEP; recombinant STEP, OMFP fluorogenic substrate, fluorescence; P54829; AID 588621; hit rate 0.25% among 360,000; inhibition, % at 20 µM;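 active = inhibition at 20 µM, scaled per plate between control wells, above about 37%, limit read from the data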;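 note: 0% = DMSO with enzyme and substrate and 100% = substrate only without enzyme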
#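 Measure: Control-normalized % inhibition with plate pattern correction | Test system: STEP phosphatase, cell-free reaction | Medium: pH 6.0 Bis-Tris with DTT and Tween 20 | Technique: Fluorescence, 480/540 nm | Times: Reaction 20 min, ambient temperature | Doses: Single compound dose of 20 µM, 1% DMSO final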
# LMPTP block: LMPTP (human) inhibition. recombinant LMPTP-A, OMFP fluorogenic substrate, fluorescence intensity. P24666. inhibition, % at 20 µM. hit rate 0.22% among 360,000;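 active = compounds that cut the enzyme signal by at least half of the control window in the single-dose screen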;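 note: plate controls were DMSO wells with enzyme plus substrate for no effect and substrate without enzyme for full effect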
# Target sequence (P24666 whole entry, looked up): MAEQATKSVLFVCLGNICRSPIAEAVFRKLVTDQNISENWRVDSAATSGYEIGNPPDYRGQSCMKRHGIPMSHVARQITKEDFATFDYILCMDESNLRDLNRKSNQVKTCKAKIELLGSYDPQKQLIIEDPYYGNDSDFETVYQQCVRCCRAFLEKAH
#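 Test system – LMPTP-A enzyme · Amount – LMPTP-A at 0.625 nM final in the reaction · Buffer or medium – Bis-Tris pH 6.0, DTT, detergent · Reagent – OMFP 400 µM · Doses – single 20 µM dose · Schedule – reaction 50 min, room temperature, dark · Detection – fluorescence intensity of OMFP turnover product · Evaluation – percent inhibition versus substrate-only and uninhibited controls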
# Beacon interf DR: beacon fluorescence artifact, dose response counter-screen; 200 tested, under 10 active; IC50, µM; molecular beacon fluorescence, spectral interference counter-screen; shares compounds with DNMT1 inh; AID 602382; call rule not given here
# DNMT1 inh conf: DNMT1 inhibition confirmation, single concentration; shares compounds with DNMT1 inh; DNMT1 molecular beacon HinP1I cleavage, fluorescence; inhibition, % at 10 µM; hit rate 8% among 2,300; AID 602385;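 active = average inhibition of at least 30% in the single-concentration confirmation test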
# DNMT1 interf: counter-screen for DNMT1 inhibitors: spectral interference. hit rate 1% among 2,300. AID 602387. DNMT1 molecular beacon spectral interference counterscreen, fluorescence 485/520. shares compounds with DNMT1 inh. activation (fluorescence interference), % at 10 µM;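 active = activation of at least 30% at 10 µM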;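 note: DNMT1 catalytic domain with a HinP1I cleavage step and a FAM/dabcyl DNA beacon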
# * = called active by the depositor; / = no result shown.
SMILES,DNMT1 inh,Scp-1 inhibitor,Rpn11 inh,STEP block,LMPTP block,DNMT1 inh conf,DNMT1 interf,others
O=C(CNC(=O)c1ccc([N+](=O)[O-])cc1)N/N=C\c1ccc(OC(=O)c2ccccc2)cc1,85*,-5,-6,1,2,38*,0,Beacon interf DR=>99
N#CCCN(/N=C/c1cccnc1)C1=NS(=O)(=O)c2ccccc21,-3,3,-4,-1,-1,/,/,
Cc1ccc(-c2nc(C(=O)NCCCN(C)C)cc3c2[nH]c2ccccc23)cc1,56*,-2,-1,0,3,0,-2,
O=C(C[C@H]1C/C=C\C[C@H](NC(=O)OCC2c3ccccc3-c3ccccc32)C(=O)OC[C@H](Cc2ccccc2)NC1=O)N[C@H](CO)Cc1ccccc1,51*,-4,13,-4,0,3,-3,
Cn1c(=O)c(Nc2ccc(O)cc2)c2c3c(cccc31)C(=O)c1ccccc1-2,62*,32,-194,8,6,12,8,
CCOC(=O)N1CCN(CC(O)COc2ccccc2C(C)C)CC1 (stereo unspecified),3,-8,2,-1,0,/,/,
COCc1cn(-c2nc3ccccc3s2)nn1,/,/,/,/,-1,/,/,
COc1ccc2nc(C)cc(SCC(=O)N/N=C/c3ccco3)c2c1,1,2,11,0,4,/,/,
CC1(C(=O)NS(=O)(=O)c2ccc3c(c2)CCO3)CCN1C(=O)COc1ccc(Cl)cc1 (stereo unspecified),85*,/,-2,-2,-3,4,6,
O=C(O)c1cccc(-n2cccc2/C=C\[N+](=O)[O-])c1,62*,43,-3,8,1,7,5,
N#CCCN(C(=O)COC(=O)Cc1ccc(Br)cc1)c1ccccc1,5,14,-3,-2,1,/,/,
Cc1ccc(C)c(N(Cc2cc3ccc(C)cc3[nH]c2=O)C(=O)c2ccco2)c1,142*,-4,2,1,0,3,2,
Cc1ccc(NC(=O)CSc2nc3ccccc3c3nc4ccccc4n23)cc1,52*,3,8,0,0,2,-6,
Cc1nn(C)cc1C(=O)Nc1ccc2c(c1)OCCO2,-2,-7,2,0,0,/,/,
O=C(c1ccc(=O)oc1)N1CCCc2ccccc21,105*,43,20,13,2,10,-4,
O=C(Cc1ccccc1)Nc1ccc(N2CCCC2)cc1,94*,2,13,1,37,6,-4,
Cc1ccccc1NC(=O)CN1CCN(Cc2ccccc2)CC1,79*,-4,0,-4,-1,1,5,
Cc1cc([N+](=O)[O-])cc(C)c1OCC(=O)N/N=C/c1ccc(OC(=O)c2ccccc2)cc1,12,-6,11,2,1,/,/,
Cc1ccccc1NC(=O)CCN1CCN(Cc2ccccc2)CC1,-2,-2,2,-4,-2,/,/,
O=C(NN=Cc1ccc(O)cc1)c1ccccc1NS(=O)(=O)c1cccs1,-1,-5,3,4,-2,/,/,
O=C(COC(=O)/C=C/c1ccccc1[N+](=O)[O-])NC1CC1,50*,-5,-1,-4,-3,7,11,
CCn1cc(C(=O)NCc2cccs2)c(=O)c2ccc(C)nc21,3,-5,-2,-7,-1,/,/,
CCOC(=O)N1CCN(C(=O)CCC(=O)c2ccc(OCC)cc2)CC1,0,-10,-3,0,-1,/,/,
Cc1ccccc1OCc1nnc(SCC(=O)Nc2ccc3nc(SCC(=O)Nc4ccccc4)sc3c2)n1C,56*,-1,9,0,1,2,-1,
CSS(=O)(=O)c1cccc2cccnc12,4,29,4,0,-1,/,/,
SMILES,DNMT1 inh,Scp-1 inhibitor,Rpn11 inh,STEP block,LMPTP block,DNMT1 inh conf,DNMT1 interf,others
COc1ccc(-c2nn(-c3ccccc3)cc2C2CC(c3cccs3)=NN2C(=O)CCC(=O)O)cc1 (stereo unspecified),-2,-16,-5,4,-1,/,/,
O=C(O)C(c1ccccc1)N1C(=O)/C(=C\c2ccc(-c3ccccc3Cl)o2)SC1=S (stereo unspecified),98*,35,/,45*,77*,69*,0,Beacon interf DR=34*
COc1ccc(NC(=O)C(c2ccccc2)n2c(=O)c(-c3ccco3)nc3ccccc32)cc1 (stereo unspecified),/,/,/,/,2,/,/,
COc1ccc(Nc2nc(-c3cccc([N+](=O)[O-])c3)nc3ccccc23)cc1,-12,15,2,-2,5,/,/,
CCCCC(=O)Nc1ccc(N2CCCC2)cc1,77*,-4,10,4,9,1,3,
O=C(O)c1ccc(C(=O)c2ccc3c(c2)C(=O)N(CCO)C3=O)cc1,88*,-2,-4,-1,1,0,1,
O=C(NC1CCCc2ccccc21)C12CC3CC(CC(O)(C3)C1)C2 (stereo unspecified),5,1,-3,0,-2,/,/,
C#CCN(C[C@H]1[C@H](OC(=O)NCc2ccccc2F)[C@H](OC(=O)NCc2ccccc2F)C[C@@H](C(=O)OC)[C@H]1C(=O)OC)S(=O)(=O)c1ccc(C)cc1,-8,/,2,4,4,/,/,
O=C(/C=C/c1ccco1)Nc1sc2c(c1C(=O)O)CCC2,53*,29,-10,2,-1,1,-1,
CC1=C(C(=O)N2CCOCC2)CC(CC(=O)NC2CCCCC2)C(=O)N1Cc1ccc(C(C)(C)C)cc1 (stereo unspecified),17,/,-9,1,-2,/,/,
COCCCN(C(=O)c1cc(Cl)nc2ccccc12)c1c(N)n(Cc2ccccc2)c(=O)[nH]c1=O,-1,-1,-7,-2,0,/,/,
COc1ccc2[nH]c(C)c(CN3CCCCC3)c(=O)c2c1,2,7,1,7,1,/,/,
Cc1cc(N/N=C/c2ccc(O)cc2)nc(NS(=O)(=O)c2ccccc2)n1,83*,48,-21,41*,18,1,-1,
COc1ccc2oc(=O)c(C(=O)NCc3ccccc3)cc2c1,51*,-5,-4,-2,0,5,2,
Cc1ccc([N+](=O)[O-])cc1-c1ccc(/C=C(\C#N)c2[nH]nc(N)c2C#N)o1,84*,36,0,37,71*,6,-6,
CCOc1cccc(C(=O)NC(=S)Nc2ccc(N3CCCC3)cc2)c1,72*,7,0,11,5,1,2,
COc1ccc(Cn2c(-c3ccc(C)cc3)nc3c(c(=O)c4ccccc4n3C)c2=O)cc1,83*,2,-9,2,11,2,4,
O=C1CC(N2CCN(c3ccccc3)CC2)C(=O)N1c1cccc(Cl)c1 (stereo unspecified),71*,-10,0,-3,-1,1,77*,
NC(=O)NC(=O)CC1S/C(=N/N=C2\CSC(=O)N2)NC1=O (stereo unspecified),5,-7,4,-2,-2,/,/,
CC(=O)c1ccc(NC(=S)N2CCN(CCN3C(=O)c4cccc5cccc(c45)C3=O)CC2)cc1,55*,0,-5,4,2,1,-3,

# Compound activity: PubChem BioAssay, Sanford-Burnham Center for Chemical Genomics
